In the data set the test system is MS2 coat protein. Put plainly: apparent Kd, MS2 coat protein; higher = weaker binding; RNA-MaP array; FMN 200 µM where present. In a few lines: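 The apparent Kd comes from binding curves fitted cluster by cluster, filtered, and summarised as a median. Those curves followed SNAP-549-labelled MS2 coat protein from 0.7 or 1.5 nM, doubling to 3 µM, on Illumina sequencing-chip clusters where stalled E. coli RNA polymerase had transcribed the designs, without and then with constant ligand. The buffer was 100 mM Tris-HCl pH 7.5, 80 mM KCl, 4 mM MgCl2, BSA, DTT, yeast tRNA and Tween-20, and green signal was normalised to red-channel RNA signal and control-cluster median Fmax.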

Setting [1] is: designed as: OFF switch for flavin mononucleotide, no ligand.
[2] abbreviates: ligand present: flavin mononucleotide, designed as: OFF switch for flavin mononucleotide.
[3] abbreviates: designed as: ON switch for flavin mononucleotide, no ligand.
The mark [4] stands for this setting: ligand present: flavin mononucleotide, designed as: ON switch for flavin mononucleotide.

As usually defined, the apparent Kd is a dissociation constant that holds for the conditions of the assay. Turning to “UCUUGUGUUGAGGAUAUGCGCCGGCUCGCUGGCGCAGAAGGCGGCACAUGAGGAUCACCCAUGUCAGUUCGCGA”, the “apparent Kd” value is, setting by setting: under setting [1], 502 nM; under setting [2], 60.8 nM.
On to “AGAGCCGGCACUGAGGAUAUUCAUAUUAAAACAUGAGGAUCACCCAUGUAGGCCAGAAGGCCUUGGGAGAAGGCAGGUCGGCUCU”, for which the “apparent Kd” value runs as follows: under setting [3], 407 nM; under setting [4], 29.5 nM.
In the same order, the values of “AUUUAUGGCCAGAAGGACAUGAGGAUCACCCAUGUAGGAUAUGGACGAUUUUGCUCGGCGGUUUUUUUAGGAAGCACCGGUGGU” are 12.4 nM and 7.14 nM.
For “GCGUGGUUCUAGAAGGUGCUAGCGAUAAGCUAGCAAGGAUAUAGACAUGAGGAUCACCCAUGUCUUAGUGAAAUCGACACACGC”, the “apparent Kd” value was found to be 5.35 nM under setting [1] and 5.34 nM under setting [2].
For the sequence “GUCCAACAUGAGGAUCACCCAUGUCAGGAUAUACCGGGCGAAAGAAAGGCCCAUAAGGGUAGAAGGGACGGUGU”, the “apparent Kd” value runs as follows: under setting [1], 15.8 nM; under setting [2], 21 nM.
In the same order, the values of “ACUAGAUGAGGAUAUGCAUAUUUUCGUGUUCUUCUAGGUUAACAUGAGGAUCACCCAUGUAGAAGGCGUCUAUG” are 21.1 nM and 47.6 nM.
For “GUCUACCUAGGAUAUACAUGAGGAUCACCCAUGUAAAGUUUCGUAAAAAGAUAAUCGAGUAGAAGGAGGUGGAU” the same measures were 20.3 nM and 20.9 nM.
For “UGUGUGUGGGCAGGAUAUGCAUGAAUAUGUAUGAUGUAGUGUGAUGUAACAUGAGGAUCACCCAUGUAGAAGGGCCGGUGUAUG”, the “apparent Kd” value by setting is: under setting [1], 94.5 nM; under setting [2], 122 nM.
As to “CGGAUCGCAUGAGGAUAUGGUCAGGUUUCCUGACCAGAAGGCAUGUCAUAAGACAUGAGGAUCACCCAUGUAGUUAAGAUCCGA”, the “apparent Kd” value came to 577 nM under setting [3] and 40.2 nM under setting [4].
On to “CGAAGUACGUAAGGAUAUACCGUGAGGACAACGGUAGAAGGUACAACAACAUGAGGAUCACCCAUGUGGACCUCUCGGCGUUGU”, for which the “apparent Kd” value was found to be 394 nM under setting [1] and 617 nM under setting [2].
For “GUGUACAGAGGAUAUACAUGAGCAUGGAAACAUGCAUCUUCACAUGAGGAUCACCCAUGUAGAAGGCUGUACAC”, the “apparent Kd” value runs as follows: under setting [1], 227 nM; under setting [2], 75 nM.
In the same order, the values of “UUAGAGGAUUAAGGAUAUGCAGAGAGAUUAUGCGCGUCGCGCACAUGAGGAUCACCCAUGUAAGAGCAGAAGGUAACUAUGAUC” are 22.8 nM and 16.4 nM.
On to “AUAUUUGUGUAGAAGGUACGUGAUUAGUCAAAGUAAGGAUAUACUGACAUGAGGAUCACCCAUGUUUAAAUAGUUAAAUGUUCU”, for which the “apparent Kd” value is, setting by setting: under setting [3], 10.9 nM; under setting [4], 8.01 nM.
In the case of “AUAAGCUCGUCAGGAUAUACGUCACUGCUUCGGCAGUGAGGUAAGAUCACAUGAGGAUCACCCAUGUAGAAGGGACGAGCUUAU”, the “apparent Kd” value under setting [1] is 5.65 nM and the “apparent Kd” value under setting [2] came to 14.4 nM.
With “AACAGUACAGGAUAUACAUGAGGAUCACCCAUGUGAGAAUUUAGCAGCGUACCACACAGUAGAAGGGUAAUGGA”, the “apparent Kd” value under setting [1] is 28.2 nM and the “apparent Kd” value under setting [2] was 25.5 nM.
On to “AUUACAUGAGGAUCACCCAUGUACGGCACGUUUCAAAACACUGAGGAUAUACGAUAUGUAGGAACGUAGAAGGCAGUGGGUGCA”, for which the “apparent Kd” value came out at 99.7 nM under setting [3] and 34 nM under setting [4].
In the same order, the values of “GCCAUCGUAUGAGGAUAUGGCACCGAAACGGUGCCAGAAGGCAUGUCAAUAGACAUGAGGAUCACCCAUGUGUUAUCGAUGGCC” are 84.9 nM and 11.7 nM.
As to “AAGAGCGAUUCUCCCUUCCUACAUGAGGAUCACCCAUGUACGAGAAGGCGCCGUGGAUACCACGGUGAGGAUAUCGUGCGUUAC”, the “apparent Kd” value under setting [1] stood at 4.55 nM and the “apparent Kd” value under setting [2] is 5.13 nM.
As for “CCAACCGUAGGAUAUUCCAAGUCCGACAUGAGGAUCACCCAUGUGUUUCUCUGCGAUUUAGGAGAAGGGCGGUUGG”, the “apparent Kd” value under setting [1] came to 349 nM and the “apparent Kd” value under setting [2] was found to be 474 nM.
Turning to “UUGUACAUUCGAGGAUAUCGGAGAGAGAUCAUUCGAGAAGGCGAUUCAUGAUGUAUUAUCCUGGACAUGAGGAUCACCCAUGUA”, the “apparent Kd” value is, setting by setting: under setting [3], 111 nM; under setting [4], 65.9 nM.
For “GCCGAACAUGAGGAUCACCCAUGUCUGGGUAAUUAAGGAUAUGGGAAGGCUUUGCCGUGGCCAGAAGGUGGUUAUC” the same measures were 171 nM and 108 nM.
In the same order, the values of “UUUUUUUUACAGAAGGGAAUCAUGAUUUUUUGUUUUUACAUGAGGAUCACCCAUGUUUAUCUUUUUCAGGAUAUGUAUUUUUUU” are 61.3 nM and 32 nM.
Take “UUAACACAUGAGGAUCACCCAUGUUAGGAUAUUGUGGUGGGAACAACUGGGAAACGCACGAGAAGGGACACACA”: the “apparent Kd” value by setting is: under setting [1], 35.7 nM; under setting [2], 26.2 nM.
For “UGGACCGAGCUGUCGGUUGACUCGAAGGAUAUGACAUGAGGAUCACCCAUGUGGGAUCUAAAUUGUCAGAAGGUUGGUUCUGGG”, the “apparent Kd” value under setting [1] amounted to 641 nM and the “apparent Kd” value under setting [2] came out at 276 nM.
For “GGAUGACAAAGUCAUCCUUAACGAACAUGAGGAUCACCCAUGUAGGAUAUGGUACUCAAAGAGUACCAGAAGGACAUGUGCCUU” the same measures were 34.3 nM and 203 nM.
In the case of “UUCAGCUCGUGAGGAUAUACAUGUGCUGGAAACAGCACUAAUUAAUUCACAUGAGGAUCACCCAUGUAGAAGGCACGAGCUGAG”, the “apparent Kd” value by setting is: under setting [1], 15.7 nM; under setting [2], 18.1 nM.
In the same order, the values of “UUUGACCUAGGAUAUACAUGAGGAUCACCCAUGUUCCGGUGGGUUAACGACAACCUCAGUAGAAGGAGGAGCUU” are 31.8 nM and 58.9 nM.
In the case of “GGUUGGCGAGGAUAUACAUGAGGAUCACCCAUGUGGUCCUGUGGCUGGUCAAAACUUUGUAGAAGGCGCGGGUC”, the “apparent Kd” value under setting [1] was 83.1 nM and the “apparent Kd” value under setting [2] is 101 nM.
In the same order, the values of “AGAAGUUUGUAGAAGGACGACUAAUUUGUAUUCGUAGGAUAUACUAUUUACAUGAGGAUCACCCAUGUUUUUAUGGAACAAUGU” are 11.9 nM and 17.2 nM.
For “GGAAUACAUGAGGAUCACCCAUGUAAGGAUAUGCUGAUUAACACGGAAUAAUUAUGCAGCAGAAGGUACAAAGG” the same measures were 113 nM and 91.1 nM.
Turning to “GGAUCCAACACAGGAUAUGCUGGACUUUGUCCAGCAGAAGGGUGAAGAACAUGAGGAUCACCCAUGUGGAUCCAUACAUUUAAU”, the “apparent Kd” value is, setting by setting: under setting [3], 254 nM; under setting [4], 15.7 nM.
For the sequence “AACGUGGCAAAGGAUAUCCACACGGCAAAGCCGGGAGAAGGUUGCACAUGAGGAUCACCCAUGUGAACCAAACA”, the “apparent Kd” value amounted to 14.9 nM under setting [1] and 17.8 nM under setting [2].
On to “AAUCUAAUCCUUAAACAUGAGGAUCACCCAUGUAUUGGCAAGUAGGAUAUCGAUAAAUAUUUCAACGAGAAGGACUAUACAAAA”, for which the “apparent Kd” value by setting is: under setting [1], 21.7 nM; under setting [2], 31.7 nM.
For “AUCAGCUCGUCAGGAUAUACAUCACUGCUUCGGCAGUGUAUUAAGAUUACAUGAGGAUCACCCAUGUAGAAGGGACGAGCUGAU”, the “apparent Kd” value is 17.2 nM under setting [1] and 20.8 nM under setting [2].
For the sequence “UCGAACGGAAACAAAGUCGAUAGACAUGAGGAUCACCCAUGUAAGGAUAUGCCUACUAAAAGUAGGCAGAAGGUACGCGUUCGA”, the “apparent Kd” value reads like this: under setting [1], 18.9 nM; under setting [2], 28.1 nM.
For “AUAAGUCGAGGAUAUACAAAAUGCUAGCGAAAGCUAGCAUAACAUGAGGAUCACCCAUGUAGAAGGCGACAAUA” the same measures were 24.5 nM and 26.1 nM.

Source of the values: the EternaBench riboswitch data.
